Rows were chosen to be rich in hits. Some 4.2% of all compounds tested hit in one or more screens of this group.
TMEM16A inh = blocks the mouse calcium-activated chloride channel TMEM16A; Q8BHY3; HEK293 TMEM16A/YFP iodide influx fluorescence, ionomycin; normalized B-score (activity score, 25-100; higher = stronger inhibition) at 10 µM; hit rate 1.2% among 310,000; AID 588511;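 active means ratio plate-corrected score three or more library SD toward inhibition, starting fluorescence score within five deviations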;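 further: score derived from kinetic fluorescence span divided by baseline fluorescence per well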
UPR CHOP act = apoptotic UPR (CHOP) activation. CHO-CHOP luciferase reporter, luminescence; percent of tunicamycin response over DMSO baseline. activation, % at 10 µM. hit rate 0.34% among 330,000. AID 449763;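 active means at 10 µM dose, activation of 40% or more, normalized to positive control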;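 further: 100% = tunicamycin at 10 µg/mL and 0% = DMSO alone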
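Assay system: CHO-CHOP cells, stable luciferase reporter of PERK-eIF2a-CHOP signalling / Buffer or medium: F12 plus 10% serum / Compound dosing: one dose, 10 µM in 0.5% DMSO / Times: 6 h compound treatment, 37 °C / Technique: luciferase luminescence / Read-out: % reporter activation, DMSO baseline versus tunicamycin full activation / Benchmarks: tunicamycin and DMSO controls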
ANO1 activ = mouse TMEM16A channel activation, primary screen | Q8BHY3 | HEK293 TMEM16A/YFP-H148Q/I152L, iodide quench fluorescence; active compounds read low | B-score at 10 µM | hit rate 0.3% among 340,000 | AID 623877;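 active means fluorescence-ratio B-score plate-corrected deviation score at least 3 library SD below zero, with starting fluorescence score within 5 deviations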;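 further: channel opened by trigger with iodide after compound preincubation; score built on the fluorescence ratio of max minus min over baseline; more negative score means more quench and so TMEM16A activation or potentiation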
Hep lipid drop = modulators of hepatic lipid droplet formation. AID 1656. AML12 mouse hepatocytes, oleate lipid droplets, BODIPY imaging. inhibition, % at 6.5 µM. hit rate 0.4% among 240,000;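 active means lipid droplet intensity inhibited by at least 50%, with more than 500 cells counted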
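System: AML12 hepatocytes (mouse). Probe or stimulus: oleic acid at 100 µM to induce lipid droplet formation. Times: overnight treatment with compound plus oleate. Detection: Image-based BODIPY and DAPI two-channel analysis. Evaluation: percent inhibition of filter-corrected integrated lipid droplet intensity per well.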
UPR XBP1 act = adaptive UPR (XBP1) activation. CHO-XBP1 luciferase reporter, IRE1-XBP1 UPR activation, luminescence; percent of tunicamycin response, DMSO as zero. activation, % at 20 µM. hit rate 0.33% among 330,000;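 active means versus positive control, 20 µM dose yields 30% or more activation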;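 further: 100% = tunicamycin at 10 µg/mL and 0% = DMSO only wells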
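Material: CHO cell line with stable XBP1 luciferase reporter; buffer or medium: F12 medium containing 10% fetal bovine serum; compound: single point, 20 µM final compound, 1% DMSO; incubation: 6 h treatment, 37 °C; measured by: glow luminescence from Steady-Glo reagent; evaluation: activation, % of tunicamycin; control set: tunicamycin high, DMSO low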
CHOP inhibitor = CHOP inhibition in unfolded protein response; inhibition, % at 10 µM; hit rate 3.8% among 220,000; AID 2732; CHO-K1 CHOP-promoter luciferase, tunicamycin-induced, 15-18 h;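 active means compounds that reduced the stress-induced luciferase reporter signal by more than about 70% of percent inhibition, limit read from the data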;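 further: 0% = tunicamycin plus vehicle and 100% = wells without tunicamycin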
Numbers without * were called inactive; i = inactive; . = not tested or not shown.

SMILES	TMEM16A inh	UPR CHOP act	ANO1 activ	Hep lipid drop	UPR XBP1 act	CHOP inhibitor
O=S(=O)(N/N=C\c1cccc(F)c1)c1ccccc1	i	3	i	7	-2	.
CCN1/C(=C/C=C/c2oc3ccc(-c4ccccc4)cc3[n+]2CC)Oc2ccc(-c3ccccc3)cc21	i	-10	i	120*	-8	108*
CCOc1cc(/C=N/NS(=O)(=O)c2ccccc2)ccc1OS(=O)(=O)c1ccc(C)cc1	i	-2	i	-16	-4	87*
Cc1cc(C)nc(NC(=S)NC(=O)c2ccccc2F)n1	i	1	i	.	-1	.
COc1cc(/C=N/NC(=O)Nc2cccc3nsnc23)cc(OC)c1OC	.	.	i	12	.	84*
CCCCOC(=O)Nc1ccc(N2CCOCC2)cc1	i	4	i	0	3	5
O=C(NCc1ccco1)/C(=C/c1ccc(C(F)(F)F)cc1)c1nc2ccccc2[nH]1	i	8	i	4	4	89*
CC1CCN(C(=O)C2CCN(C(=O)c3cc4sccc4n3Cc3ccc(F)cc3)CC2)CC1	i	-1	i	.	-3	71*
CCC(=O)NC(=S)Nc1ccc(NC(=O)COc2ccc(Cl)c(C)c2)cc1	i	-1	i	37	-2	8
COCCN(C(=O)CSc1nnc(-c2cccc(F)c2)n1N)c1c(N)n(Cc2ccccc2)c(=O)[nH]c1=O	i	2	i	.	0	.
CCCCNC(=S)N/N=C1\C(=O)c2cccc3cccc1c23	i	-3	i	-23	1	-15
Oc1ccc(COCc2ccccc2)c2cccnc12	i	74*	i	.	11	.
O=C(CCCn1c(SCC(=O)c2ccc(F)cc2)nc2ccccc2c1=O)NCc1ccccc1	25*	-2	i	13	2	66
Cc1cccc(NS(=O)(=O)c2ccc(C(=O)N3CCCCCC3)cc2)c1C	i	-1	i	.	-1	.
O=C(O)C1C2OC3C(OC(=O)C31)C2Br (stereo not given)	.	.	i	.	.	.
CCOc1ccc(-n2c(C)cc(/C=C3/C(=N)N4C(=NC3=O)SN=C4S(C)(=O)=O)c2C)cc1	i	-2	-6.3*	-2	0	22
Cc1cccc(COc2ccc(/C=C3/C(=O)N(C)C(=S)N3C)cc2)c1	i	0	i	-2	-2	.
Cc1ccc(/C=C/C(=O)c2ccccc2O)cc1	i	7	i	-14	13	-83
CC1CCN(C(CNS(=O)(=O)c2ccccc2)c2ccccc2)CC1 (stereo not given)	.	-2	i	.	2	.
Clc1ccc(/C=N/Nc2ncnc3ccccc23)cc1Cl	i	1	i	.	7	86*
COc1cccc(COC(=O)CCNC(=O)c2ccc(Cl)cc2)c1OC	i	1	i	.	1	.
O=C(CCCOc1ccccc1)Nc1ccc(Cl)cn1	i	1	i	0	1	72*
CN(/N=C/c1ccc(-c2ccc([N+](=O)[O-])cc2)o1)c1ccccc1	i	0	i	44	-1	.
O=C(N/N=C/c1cc2ccccc2nc1Cl)[C@H]1C[C@@H]1c1ccccc1	i	-1	i	12	2	57
Cc1c(/C=N\NC(=O)C2COc3ccc(C(C)(C)C)cc3O2)c2ccccc2n1C (stereo not given)	i	5	i	2	0	76*
CN(Cc1ccc(F)cc1)S(=O)(=O)c1nnc(NC(=O)c2ccccc2)s1	i	1	i	-23	1	.
CCCNC(=O)N1CCN(S(=O)(=O)c2ccc3c(c2)OCCO3)CC1	.	2	i	.	-1	.
O=C(CN1c2cccc3cccc(c23)S1(=O)=O)Nc1ccccc1F	i	0	-7.8*	-2	-2	.

From PubChem
